Assay results of several laboratories.
Compare with care: the assays were run in different laboratories.
Read-out: enzyme activity
Action: inhibitor
CDK5 with p25: Cyclin-dependent kinase 5, with p25 (CDK5, Homo sapiens, UniProt Q00535)
CDK5 with p35: Cyclin-dependent kinase 5, with p35 (CDK5, Homo sapiens, UniProt Q00535)

Structure (SMILES) | target | test | conditions | remaining activity
Cc1ccc(C(=O)Nc2ccc(CN3CCN(C)CC3)c(C(F)(F)F)c2)cc1C#Cc1cnc2cccnn12 | Cyclin-dependent kinase 5 (CDK5, Homo sapiens, UniProt Q00535) |  | 23.5 nM | 98%
O=C(Nc1cnn(-c2csc(C(=O)NC3COC3)c2)c1)Nc1c(F)cccc1Cl | CDK5 with p25 |  | 5 µM | 88.2%
CC(C)(C)c1nc2c(s1)c1nc(N)ncc1c1ccc(NS(=O)(=O)c3c(F)cccc3F)c(F)c12 | CDK5 with p35 | radiometric | 1 µM | 77%
CCN(CC)c1ccc(C2=NNC(=O)CC2C)cc1[N+](=O)[O-] (centres unmarked) | CDK5 with p25 |  | 10 µM | 113%
CC(C)(O)[C@H]1CC[C@H](Nc2ccc3ncc(-c4cccc(C(F)(F)F)c4)n3n2)CC1 | CDK5 with p35 |  | 1 µM | 97.7%
Cc1sc(C(=O)NC2COC2)cc1-n1cc(NC(=O)Nc2c(F)cccc2Cl)cn1 | CDK5 with p25 |  | 10 µM | 97.6%
CC[C@H](C)[C@H](NC(=O)[C@H](CCC(N)=O)NC(=O)[C@H](CC(C)C)NC(=O)[C@H](CCSC)NC(=O)[C@H](CCCCN)NC(=O)[C@H](CO)NC(=O)[C@H](CO)NC(=O)[C@H](CCSC)NC(=O)[C@H](CC(C)C)NC(=O)[C@H](CC(N)=O)NC(=O)[C@@H](NC(=O)[C@@H](NC(=O)[C@H](CO)NC(=O)[C@H](CC(C)C)NC(=O)[C@H](CS)NC(=O)[C@H](CCCNC(=N)N)NC(=O)[C@H](CC(=O)O)NC(=O)[C@H](Cc1c[nH]c2ccccc12)NC(=O)[C@H](Cc1ccccc1)NC(=O)[C@H](C)NC(=O)[C@H](CCC(=O)O)NC(=O)[C@@H](N)CCCCN)C(C)C)[C@@H](C)CC)C(=O)N[C@@H](CC(N)=O)C(=O)N[C@@H](C)C(=O)O | CDK5 with p25 | radiometric | 250 µM, 20 min | 41%
COc1cc(Cl)c(C(=O)N[C@@H](CN[C@H]2CC[C@@H](N)CC2)Cc2ccc(C#N)cc2)cc1-c1ccc(CN[C@H](C)c2ccc(C)cc2)o1 | CDK5 with p25 |  | 1 µM | 102%
Cc1cnc(NC2CCOCC2)nc1-n1cnc(C(=O)NC(CN)c2cc(F)cc(Cl)c2)c1 (centres unmarked) | CDK5 with p35 | radiometric | 1 µM | 4%
CCCOc1ccc(OC)c(F)c1C(=O)c1ccc(C(=O)N[C@@H]2CNC[C@H]2NC(=O)c2ccc3[nH]ncc3c2)cc1 | CDK5 with p25 |  | 50 nM | 114%
O=C(Nc1cnn(-c2csc(C(=O)NC3COC3)c2)c1)Nc1ccccc1Cl | CDK5 with p25 |  | 5 µM | 101%
